Consider 2 compounds from ChEMBL document CHEMBL1139401, “5-(4-Chlorophenyl)-5,6-dihydro-1,3-oxazepin-7(4H)-one derivatives as lipophilic cyclic analogues of baclofen: design, synthesis, and neuropharmacological evaluation” (2008).

One assay deals with Mus musculus. In words: Neuropharmacological effect in albino mouse assessed as endurance time at 3 mg/kg, ip after 45 mins by rotarod test. In kind it is functional. Particulars: route intraperitoneal. In outline:
(§1)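 For the rotarod, the cylinder was 6 cm diameter, 30 cm high and turned at 12 rpm. Male albino mice were trained the day before to stay on for 300 s, and those not reaching this were excluded. Endurance time (max 300 s) was measured 30, 45, 60 and 90 min after ip drug in DMSO or vehicle. Five mice per group; mean ± SEM.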
For the compound `CCCCCCCC1=NCC(c2ccc(Cl)cc2)CC(=O)O1` (stereo not given), the Activity is listed as 300 s.

`CCCCCCCCC1=NCC(c2ccc(Cl)cc2)CC(=O)O1` (stereo not given): the Activity stood at 300 s.

In a further assay the test system is Mus musculus. Put plainly: Neuropharmacological effect in albino mouse assessed as endurance time at 3 mg/kg, ip after 60 mins by rotarod test. The assay is classed as functional. The conditions noted are these: route intraperitoneal. In outline: as §1
`CCCCCCCC1=NCC(c2ccc(Cl)cc2)CC(=O)O1` (stereo not given): the Activity was 300 s.

With `CCCCCCCCC1=NCC(c2ccc(Cl)cc2)CC(=O)O1` (stereo not given), the Activity turned out to be 300 s.

The test system of a further assay is Mus musculus. Put plainly: Neuropharmacological effect in albino mouse assessed as endurance time at 3 mg/kg, ip after 90 mins by rotarod test. In kind it is functional. The conditions noted are these: route intraperitoneal. In outline:
as §1
As for `CCCCCCCC1=NCC(c2ccc(Cl)cc2)CC(=O)O1` (stereo not given), the Activity was determined as 300 s.

On to `CCCCCCCCC1=NCC(c2ccc(Cl)cc2)CC(=O)O1` (stereo not given), for which the Activity came to 300 s.

A further assay relates to Mus musculus. Put plainly: Muscle relaxant activity in albino mouse at 3 mg/kg, ip after 30 mins by traction test. More on the design: scale not given: the % may be the effect or the level left. The assay is classed as functional. The conditions noted are these: route intraperitoneal. In outline:
(§2)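 Traction test in male albino mice (20–25 g), five per group, given drug ip in DMSO. Success required touching the wire with at least one hind paw within 5 s; otherwise scored as failure. Mice were tested 30, 45, 60 and 90 min after dosing, immediately before the rotarod. Results are % successful, mean ± SEM.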
`CCCCCCCC1=NCC(c2ccc(Cl)cc2)CC(=O)O1` (stereo not given) returned an Activity of 100%.

In turn, `CCCCCCCCC1=NCC(c2ccc(Cl)cc2)CC(=O)O1` (stereo not given) yielded an Activity of 100%.

A further assay relates to Mus musculus. In words: Muscle relaxant activity in albino mouse at 3 mg/kg, ip after 45 mins by traction test. In kind it is functional. Set-up: scale not given: the % may be the effect or the level left. The conditions noted are these: route intraperitoneal. In outline: as §2
`CCCCCCCC1=NCC(c2ccc(Cl)cc2)CC(=O)O1` (stereo not given): the Activity came to 100%.

Compound `CCCCCCCCC1=NCC(c2ccc(Cl)cc2)CC(=O)O1` (stereo not given) displayed an Activity of 100%.

For a further assay, the system named is Mus musculus. Put plainly: Muscle relaxant activity in albino mouse at 3 mg/kg, ip after 60 mins by traction test. In kind it is functional. Set-up: scale not given: the % may be the effect or the level left. The conditions noted are these: route intraperitoneal. In outline:
as §2
Take `CCCCCCCC1=NCC(c2ccc(Cl)cc2)CC(=O)O1` (stereo not given): the Activity was determined as 100%.

With `CCCCCCCCC1=NCC(c2ccc(Cl)cc2)CC(=O)O1` (stereo not given), the Activity was found to be 100%.

Another assay relates to Mus musculus. Put plainly: Muscle relaxant activity in albino mouse at 3 mg/kg, ip after 90 mins by traction test. The assay is classed as functional. More on the design: scale not given: the % may be the effect or the level left. Particulars: route intraperitoneal. In outline: as §2
As for `CCCCCCCC1=NCC(c2ccc(Cl)cc2)CC(=O)O1` (stereo not given), the Activity was determined as 100%.

On to `CCCCCCCCC1=NCC(c2ccc(Cl)cc2)CC(=O)O1` (stereo not given), for which the Activity is recorded as 100%.

The test system of the next assay is Mus musculus. In words: Analgesic activity in albino mouse assessed as retention latency at 3 mg/kg, ip after 30 mins by hot plate test. In kind it is functional. Particulars: route intraperitoneal. In outline: (§3)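 Male albino mice (20–25 g), five per group, given drug in DMSO ip; vehicle controls got DMSO alone. Mice were placed in a glass cylinder on a 54 °C metal plate. Latency to hind-paw lick or jump was recorded, with a 30 s cut-off. Testing was 30, 45, 60 and 90 min post-injection. Values are mean ± SEM.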
For `CCCCCCCC1=NCC(c2ccc(Cl)cc2)CC(=O)O1` (stereo not given), the Activity came to 8.12 s.

For `CCCCCCCCC1=NCC(c2ccc(Cl)cc2)CC(=O)O1` (stereo not given), the Activity is given as 8.12 s.

A further assay concerns Mus musculus. In words: Analgesic activity in albino mouse assessed as retention latency at 3 mg/kg, ip after 45 mins by hot plate test. In kind it is functional. The conditions noted are these: route intraperitoneal. In outline:
as §3
Regarding `CCCCCCCC1=NCC(c2ccc(Cl)cc2)CC(=O)O1` (stereo not given), the Activity came out at 8.22 s.

In the case of `CCCCCCCCC1=NCC(c2ccc(Cl)cc2)CC(=O)O1` (stereo not given), the Activity amounted to 8.22 s.

A further assay concerns Mus musculus. In words: Analgesic activity in albino mouse assessed as retention latency at 3 mg/kg, ip after 60 mins by hot plate test. The assay is classed as functional. The conditions noted are these: route intraperitoneal. In outline: as §3
Regarding `CCCCCCCC1=NCC(c2ccc(Cl)cc2)CC(=O)O1` (stereo not given), the Activity stood at 9.23 s.

For the compound `CCCCCCCCC1=NCC(c2ccc(Cl)cc2)CC(=O)O1` (stereo not given), the Activity worked out at 9.23 s.

Another assay relates to Mus musculus. Put plainly: Analgesic activity in albino mouse assessed as retention latency at 3 mg/kg, ip after 90 mins by hot plate test. The assay is classed as functional. Particulars: route intraperitoneal. In outline:
as §3
In the case of `CCCCCCCC1=NCC(c2ccc(Cl)cc2)CC(=O)O1` (stereo not given), the Activity is recorded as 9.33 s.

For `CCCCCCCCC1=NCC(c2ccc(Cl)cc2)CC(=O)O1` (stereo not given), the Activity came out at 9.33 s.

Another assay concerns Mus musculus. In words: Neuropharmacological effect in albino mouse assessed as spontaneous locomotor activity at 3 mg/kg, ip after 30 mins. The assay is classed as functional. The conditions noted are these: route intraperitoneal. In outline: (§4)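 Male albino mice (20–25 g), five per group, got ip drug in DMSO or DMSO vehicle and went back to their home cages. After 30, 45, 60 or 90 min each was placed alone in a Plexiglas box and spontaneous locomotor activity was recorded. Tests were run in the morning. Values are mean ± SEM.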
For `CCCCCCCC1=NCC(c2ccc(Cl)cc2)CC(=O)O1` (stereo not given), the Activity is 45.24 m.

For the compound `CCCCCCCCC1=NCC(c2ccc(Cl)cc2)CC(=O)O1` (stereo not given), the Activity is listed as 45.24 m.

The next assay concerns Mus musculus. In words: Neuropharmacological effect in albino mouse assessed as spontaneous locomotor activity at 3 mg/kg, ip after 45 mins. In kind it is functional. The conditions noted are these: route intraperitoneal. In outline:
as §4
As to `CCCCCCCC1=NCC(c2ccc(Cl)cc2)CC(=O)O1` (stereo not given), the Activity was 43.46 m.

`CCCCCCCCC1=NCC(c2ccc(Cl)cc2)CC(=O)O1` (stereo not given): the Activity is 43.46 m.

The next assay relates to Mus musculus. Put plainly: Neuropharmacological effect in albino mouse assessed as spontaneous locomotor activity at 3 mg/kg, ip after 60 mins. In kind it is functional. Particulars: route intraperitoneal. In outline: as §4
Regarding `CCCCCCCC1=NCC(c2ccc(Cl)cc2)CC(=O)O1` (stereo not given), the Activity is reported as 42.79 m.

As to `CCCCCCCCC1=NCC(c2ccc(Cl)cc2)CC(=O)O1` (stereo not given), the Activity was 42.79 m.

A further assay concerns Mus musculus. In words: Neuropharmacological effect in albino mouse assessed as spontaneous locomotor activity at 3 mg/kg, ip after 90 mins. The assay is classed as functional. The conditions noted are these: route intraperitoneal. In outline:
as §4
Turning to `CCCCCCCC1=NCC(c2ccc(Cl)cc2)CC(=O)O1` (stereo not given), the Activity is on record as 40.13 m.

Take `CCCCCCCCC1=NCC(c2ccc(Cl)cc2)CC(=O)O1` (stereo not given): the Activity was determined as 40.13 m.

The subject of a further assay is Mus musculus. In words: Neuropharmacological effect in albino mouse assessed as endurance time at 3 mg/kg, ip after 30 mins by rotarod test. In kind it is functional. The conditions noted are these: route intraperitoneal. In outline: as §1
For `CCCCCCCC1=NCC(c2ccc(Cl)cc2)CC(=O)O1` (stereo not given), the Activity turned out to be 300 s.

For the compound `CCCCCCCCC1=NCC(c2ccc(Cl)cc2)CC(=O)O1` (stereo not given), the Activity was found to be 300 s.

Another assay relates to Mus musculus. In words: Decrease in cognitive impairment in albino mouse assessed as retention latency at 3 mg/kg, ip after 30 mins by passive avoidance reflex test. The assay is classed as functional. Particulars: route intraperitoneal. In outline:
(§5)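 Passive avoidance in male albino mice (20–25 g), five per group, housed singly from the day before training. Drug in DMSO was given ip 30, 45, 60 or 90 min before the training trial. Mice were put in the light side of a two-compartment apparatus and the door to the dark side was opened. The retention test next day used the shock generator off. Latency reported as mean ± SEM.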
For `CCCCCCCC1=NCC(c2ccc(Cl)cc2)CC(=O)O1` (stereo not given), the Activity is recorded as 163.23 s.

For `CCCCCCCCC1=NCC(c2ccc(Cl)cc2)CC(=O)O1` (stereo not given), the Activity is on record as 163.33 s.

The test system of the next assay is Mus musculus. Put plainly: Decrease in cognitive impairment in albino mouse assessed as retention latency at 3 mg/kg, ip after 45 mins by passive avoidance reflex test. In kind it is functional. Particulars: route intraperitoneal. In outline:
as §5
For `CCCCCCCC1=NCC(c2ccc(Cl)cc2)CC(=O)O1` (stereo not given), the Activity is recorded as 163.23 s.

As to `CCCCCCCCC1=NCC(c2ccc(Cl)cc2)CC(=O)O1` (stereo not given), the Activity is listed as 163.23 s.

A further assay deals with Mus musculus. In words: Decrease in cognitive impairment in albino mouse assessed as retention latency at 3 mg/kg, ip after 60 mins by passive avoidance reflex test. The assay is classed as functional. Particulars: route intraperitoneal. In outline: as §5
Regarding `CCCCCCCC1=NCC(c2ccc(Cl)cc2)CC(=O)O1` (stereo not given), the Activity came out at 160.43 s.

Consider `CCCCCCCCC1=NCC(c2ccc(Cl)cc2)CC(=O)O1` (stereo not given), for which the Activity was 160.43 s.

The next assay relates to Mus musculus. In words: Decrease in cognitive impairment in albino mouse assessed as retention latency at 3 mg/kg, ip after 90 mins by passive avoidance reflex test. Particulars: route intraperitoneal. In kind it is functional. In outline: as §5
Take `CCCCCCCC1=NCC(c2ccc(Cl)cc2)CC(=O)O1` (stereo not given): the Activity worked out at 164.56 s.

Take `CCCCCCCCC1=NCC(c2ccc(Cl)cc2)CC(=O)O1` (stereo not given): the Activity is given as 164.56 s.
